Assay results reported in PMC7080202 (Medicinal Chemistry Research, 2013).
Like-named read-outs stand apart in the source and are kept apart here.

Columns and labels:
[1] = tested on: Herpes simplex virus-1 (KOS); test: microbe, parasite or virus in culture; assay type: cell-based, herpes simplex virus type 1; settings: read-out: EC50 Herpes simplex virus-1 (KOS)
[2] = tested on: Herpes simplex virus-2 (G); test: microbe, parasite or virus in culture; assay type: cell-based, herpes simplex virus type 2; settings: read-out: EC50 Herpes simplex virus-2 (G)
[3] = tested on: Vaccinia virus; test: microbe, parasite or virus in culture; assay type: cell-based; settings: read-out: EC50 Vaccinia virus
[4] = tested on: Vesicular stomatitis virus; test: microbe, parasite or virus in culture; assay type: cell-based; settings: read-out: EC50 Vesicular stomatitis virus
[5] = tested on: Herpes simplex virus-1TK-KOS ACV^r; test: microbe, parasite or virus in culture; assay type: cell-based, herpes simplex virus type 1; settings: read-out: EC50 Herpes simplex virus-1TK-KOS ACV^r
[6] = tested on: Feline corona virus; test: Antiviral CPE assay, feline corona virus in CRFK cells; assay type: cell-based, feline coronavirus (FIPV); settings: read-out: EC50 Feline corona virus; CRFK cell culture
[7] = tested on: Feline herpes virus; test: Antiviral CPE assay, feline herpes virus in CRFK cells; assay type: cell-based; settings: read-out: EC50 Feline herpes virus
[8] = tested on: Vesicular stomatitis virus; assay type: cell-based; settings: read-out: Antiviral activity EC50 Vesicular stomatitis virus
[9] = tested on: Coxsackie virus B4; test: microbe, parasite or virus in culture; assay type: cell-based; settings: read-out: Antiviral activity EC50 Coxsackie virus B4
[10] = tested on: Para-influenza-3 virus; test: organism not typed; assay type: cell-based, parainfluenza-3 virus; settings: read-out: Antiviral activity EC50 Para-influenza-3 virus
[11] = tested on: Reovirus-1; test: organism not typed; assay type: cell-based; settings: read-out: Antiviral activity EC50 Reovirus-1
[12] = tested on: Sindbis virus; test: microbe, parasite or virus in culture; assay type: cell-based; settings: read-out: Antiviral activity EC50 Sindbis virus
[13] = tested on: Coxsackie virus B4; test: microbe, parasite or virus in culture; assay type: cell-based; settings: read-out: Antiviral activity EC50 Coxsackie virus B4; remark: listed apart in the source
[14] = tested on: Punta Toro virus; test: microbe, parasite or virus in culture; assay type: cell-based; settings: read-out: Antiviral activity EC50 Punta Toro virus
[15] = tested on: Influenza A H1N1 subtype; test: Anti-influenza virus activity, influenza A H1N1 in MDCK cells; assay type: cell-based, influenza A virus A/Puerto Rico/8/34 (H1N1); settings: for EC50: read-out: Antiviral EC50 Influenza A H1N1 subtype MTS, MDCK cells, MTS; for anti-influenza activity (in words): H1N1, H3N2 and influenza B, below the non-toxic concentration of 100 µM
[16] = tested on: Influenza A H3N2 subtype; test: Anti-influenza virus activity, influenza A H3N2 in MDCK cells; assay type: cell-based, influenza A virus A/Hong Kong/7/87 (H3N2); settings: read-out: Antiviral EC50 Influenza A H3N2 subtype MTS
[17] = tested on: Influenza B; test: Anti-influenza virus activity, influenza B in MDCK cells; assay type: cell-based, influenza B virus B/Hong Kong/5/72
[18] = tested on: Human embryonic lung cell cultures; test: Cytotoxicity; assay type: cell-based
Outline: (§1)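 Cell cultures incubated with varying concentrations of test compound, then examined by microscopy. MCC is the lowest concentration that causes a microscopically detectable alteration of normal cell morphology. HEL, Vero and HeLa lines were monitored regularly for mycoplasma and found free of it.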

[19] = tested on: Crandell-Rees feline kidney cells; test: Cytotoxicity; assay type: cell-based
[20] = tested on: HeLa cell cultures; test: Cytotoxicity; assay type: cell-based
Outline: as §1

[21] = tested on: Vero cell cultures; test: Cytotoxicity; assay type: cell-based
Outline: as §1

[22] = tested on: MDCK cells; settings: for Cytotoxicity Minimum cytotoxic concentration: microscopically detectable alteration of normal cell morphology; for CC50: read-out: Cytotoxicity CC50, MTS assay
[23] = tested on: Cytomegalovirus Davis strain; test: microbe, parasite or virus in culture; assay type: cell-based; settings: Human betaherpesvirus 5, HEL, read-out: EC50 Cytomegalovirus Davis strain
[24] = in vitro; settings: dog
[25] = tested on: Cytomegalovirus AD-169 strain; assay type: cell-based, human cytomegalovirus; settings: both strains of HCMV (AD-169 and Davis)
[26] = read-out: Antiviral EC50 Influenza B MTS, MDCK cells, MTS

Molecule	EC50 ([1]; HEL cell culture) [µM]	EC50 ([2]; HEL cell culture) [µM]	EC50 [3] [µM]	EC50 [4] [µM]	EC50 ([5]; HEL cell culture) [µM]	EC50 [6] [µM]	EC50 ([7]; CRFK cell culture) [µM]	EC50 [8] [µM]	EC50 ([9]; HeLa cell cultures) [µM]	EC50 [10] [µM]	EC50 ([11]; Vero cell cultures) [µM]	EC50 ([12]; Vero cell cultures) [µM]	EC50 ([13]; Vero cell cultures) [µM]	EC50 ([14]; Vero cell cultures) [µM]	EC50 [15] [µM]	Minimum cytotoxic concentration [18] [µM]	Minimum cytotoxic concentration [19] [µM]	Minimum cytotoxic concentration [20] [µM]	Minimum cytotoxic concentration [21] [µM]	Cytotoxicity Minimum cytotoxic concentration [22]	also measured
1-({[4-(dimethylamino)phenyl]methylidene}amino)-3-{[(3Z)-2-oxo-2,3-dihydro-1H-indol-3-ylidene]amino}thiourea [4c]	> 100	> 100	> 100	> 100	> 100	> 100	> 100	> 100	> 100	> 100	> 100	> 100	> 100	> 100	> 100	≥100	>100	>100	>100	>100	EC50 [16]: > 100 µM; EC50 [17, 26]: > 100 µM; CC50 [22]: > 100 µM
O=C(N/N=C1\C(=O)Nc2ccc([N+](=O)[O-])cc21)N/N=C1\C(=O)Nc2ccc([N+](=O)[O-])cc21 [6d, 1,3-Bis({[(3Z)-5-nitro-2-oxo-2,3-dihydro-1H-indol-3-ylidene]amino})urea]																≥100	>100	>100	>100	>100	EC50 [23]: > 100 µM; EC50 ([1]; Human alphaherpesvirus 1, HEL): > 100 µM; EC50 ([2]; Human alphaherpesvirus 2, HEL): > 100 µM; EC50 ([3]; Orthopoxvirus vaccinia, HEL): > 100 µM; EC50 ([4]; Vesicular stomatitis virus, HEL): > 100 µM; EC50 ([5]; Human alphaherpesvirus 1, HEL): > 100 µM; EC50 ([7]; CRFK): > 100 µM; EC50 ([9]; Enterovirus B, B4, HeLa): > 100 µM; EC50 ([10]; Vero): > 100 µM; EC50 ([11]; Vero): > 100 µM; EC50 ([12]; Sindbis virus, Vero): > 100 µM; EC50 ([13]; Enterovirus B, B4, Vero): > 100 µM; EC50 ([14]; Punta Toro virus, Vero): > 100 µM; anti-influenza activity (in words) [15]: some activity; EC50 ([17]; Influenza B virus, MDCK, read-out: Antiviral EC50 Influenza B MTS): 38 ± 1.3 µM; EC50 ([17]; Influenza B virus, MDCK, read-out: Antiviral EC50 Influenza B Visual CPE score): 47 ± 2.5 µM; CC50 [24]: > 100 µM
1-{[(4-Chlorophenyl)methylidene]amino}-3-{[(3Z)-2-oxo-2,3-dihydro-1H-indol-3-ylidene]amino}thiourea [4e]	> 100	> 100	> 100	> 100	> 100	> 100	> 100	> 100	> 100	> 100	> 100	> 100	> 100	> 100	> 100	100	>100	>100	>100	>100	EC50 [16]: > 100 µM; EC50 [17, 26]: > 100 µM; CC50 [22]: > 100 µM
1-{[(4-Nitrophenyl)methylidene]amino}-3-{[(3Z)-2-oxo-2,3-dihydro-1H-indol-3-ylidene]amino}thiourea [4d]	> 100	> 100	> 100	> 100	> 100	> 100	> 100	> 100	> 100	> 20	> 20	> 20	> 20	> 20	> 100	100	>100	>100	100	>100	EC50 [16]: > 100 µM; EC50 [17, 26]: > 100 µM; CC50 [22]: > 100 µM
3-[(1H-indol-3-ylmethylidene)amino]-1-{[(3Z)-2-oxo-2,3-dihydro-1H-indol-3-ylidene]amino}thiourea [4a]	> 20	> 20	> 20	> 20	> 20	> 20	> 20	> 20	> 20	> 20	> 20	> 20	> 20	> 20	> 4	60	86	≥20	100	20	antiviral activity against HCMV (in words) [25]: moderate activity; EC50 [16]: > 4 µM; EC50 [17, 26]: > 4 µM; CC50 [22]: 51 µM
1-{[(3,4-Dimethoxyphenyl)methylidene]amino}-3-{[(3Z)-2-oxo-2,3-dihydro-1H-indol-3-ylidene]amino}thiourea [4f]	> 20	> 20	> 20	> 20	> 20	> 100	> 100	> 100	> 100	> 20	> 20	> 20	> 20	> 20	37 ± 25	100	100	>100	≥20	>100	anti-influenza activity (in words) [15]: some activity; EC50 [16]: 27 ± 7.3 µM; EC50 [17, 26]: 37 ± 8.75 µM; CC50 [22]: > 100 µM
